The values below come from ChEMBL document CHEMBL1144402, “Effect of a 6-cyano substituent in 14-oxygenated N-methylmorphinans on opioid receptor binding and antinociceptive potency” (J Med Chem, 2005).

The test system of test [1] is Mus musculus. The experiment in a line: In vivo analgesic effect of the compound (sc) assessed as antinociceptive potency by hot plate test in mice. It counts as functional. The method, boiled down: (§1)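 Male ICR mice of 20–30 g, each animal tested only once. Drug given subcutaneously at a minimum of three doses, 6–10 mice per dose. Hot-plate, tail-flick and p-phenylquinone writhing tests were run as modified procedures. Potency is given as the 50% effective dose with 95% confidence limits.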

Test [2] deals with Mu-type opioid receptor (Rattus norvegicus, UniProt P33535). The test can be described thus: Displacement of [3H][DAMGO] from mu opioid receptor of rat brain membranes. It counts as cell membranes, Membrane. In a few lines:
(§2)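 Competitive binding on rat brain membrane preparations with the tritiated radioligand named for each receptor (μ, [3H]DAMGO; δ, [3H][Ile5,6]deltorphin II; κ, [3H]U69,593). Affinity is reported as inhibition constant (Ki).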
A general note: Displacement assays read how much labelled ligand stays bound in the presence of the test substance.

The target of test [3] is Delta-type opioid receptor (Rattus norvegicus, UniProt P33533). The experiment in a line: Displacement of [3H]Ile5,6]-deltorphin II from delta opioid receptor of rat brain membranes. It counts as cell membranes, Membrane. In a few lines:
as §2

For test [4], the target named is Kappa-type opioid receptor (Rattus norvegicus, UniProt P34975). The experiment in a line: Displacement of[3H]U69,593 from kappa opioid receptor of rat brain membranes. The method, boiled down:
as §2

Test [5] has as its system Mus musculus. The test can be described thus: In vivo analgesic effect of the compound (sc) assessed as antinociceptive potency by tail flick test in mice. It counts as functional. In a few lines:
as §1

For test [6], the system named is Mus musculus. The test can be described thus: In vivo analgesic effect of the compound (sc) assessed as antinociceptive potency by p-phenylquinone writhing test in mice. It counts as functional. In a few lines: as §1
On the technique in general: Writhing tests count abdominal constrictions after an irritant is injected.

For test [7], the system named is Mus musculus. The experiment in a line: In vivo analgesic effect (sc) assessed as antinociceptive potency by p-phenylquinone writhing test in mice. It counts as functional. In a few lines: as §1
For test [8], the system named is Mus musculus. The experiment in a line: In vivo analgesic effect (sc) assessed as antinociceptive potency by tail flick test in mice. It counts as functional. The method, boiled down:
as §1
A general note: In hot-plate and tail-flick tests a longer latency is read as antinociception.

The test system of test [9] is Mus musculus. The test can be described thus: In vivo analgesic effect (sc) assessed as antinociceptive potency by hot plate test in mice. It counts as functional. The method, boiled down: as §1

The structures appear in SMILES notation.

Chain of Mu-type opioid receptor (P33535 whole entry): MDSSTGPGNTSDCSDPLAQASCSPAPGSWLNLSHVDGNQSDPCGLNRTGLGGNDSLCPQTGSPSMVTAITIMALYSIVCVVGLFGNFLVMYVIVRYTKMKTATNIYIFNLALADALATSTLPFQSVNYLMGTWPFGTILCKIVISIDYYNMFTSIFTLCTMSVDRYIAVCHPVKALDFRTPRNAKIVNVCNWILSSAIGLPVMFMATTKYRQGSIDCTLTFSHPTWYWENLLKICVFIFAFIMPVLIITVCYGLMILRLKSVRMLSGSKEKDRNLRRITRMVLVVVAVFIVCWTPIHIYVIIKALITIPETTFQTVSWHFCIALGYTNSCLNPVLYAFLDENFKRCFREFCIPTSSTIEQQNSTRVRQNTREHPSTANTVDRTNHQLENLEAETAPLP
Chain of Kappa-type opioid receptor (P34975 whole entry): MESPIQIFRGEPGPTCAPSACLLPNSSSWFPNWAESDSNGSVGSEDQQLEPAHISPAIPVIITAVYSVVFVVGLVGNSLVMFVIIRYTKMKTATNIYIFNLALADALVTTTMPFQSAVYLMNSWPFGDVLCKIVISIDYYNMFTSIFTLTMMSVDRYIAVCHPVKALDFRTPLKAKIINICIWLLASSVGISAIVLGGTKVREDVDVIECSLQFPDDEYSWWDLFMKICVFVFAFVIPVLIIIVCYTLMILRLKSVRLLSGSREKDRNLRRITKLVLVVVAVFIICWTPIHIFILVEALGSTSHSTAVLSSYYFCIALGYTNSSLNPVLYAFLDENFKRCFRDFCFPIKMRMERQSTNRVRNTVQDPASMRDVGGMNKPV
Chain of Delta-type opioid receptor (P33533 whole entry): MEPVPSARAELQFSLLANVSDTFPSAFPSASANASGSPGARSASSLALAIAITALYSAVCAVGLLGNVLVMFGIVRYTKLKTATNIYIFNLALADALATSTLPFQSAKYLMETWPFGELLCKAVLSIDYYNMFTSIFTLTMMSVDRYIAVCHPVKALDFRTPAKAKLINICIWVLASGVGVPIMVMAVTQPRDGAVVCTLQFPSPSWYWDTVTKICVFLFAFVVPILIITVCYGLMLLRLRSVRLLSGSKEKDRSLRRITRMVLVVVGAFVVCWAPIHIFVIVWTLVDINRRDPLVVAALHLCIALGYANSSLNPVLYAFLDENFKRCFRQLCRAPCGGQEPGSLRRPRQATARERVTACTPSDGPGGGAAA

In general, ED50 refers to the dose at which the effect has come halfway, by size or by number of responders. As usually defined, the Ki is a dissociation constant, usually derived from enzyme kinetics or from competition with a known ligand. For the compound `COc1ccc2c(c1O)[C@]13CCN(C)[C@H](C2)[C@]1(O)CCC(=O)C3`, the ED50 in test [1] worked out at 2.6 mg/kg. For the same compound, the Ki in [2] is 32.6 nM; in test [3], 881 nM; in [4], 763 nM.

Consider `COc1ccc2c(c1OC)[C@]13CCN(C)[C@H](C2)[C@]1(O)CCC(=O)C3`, for which the ED50 in test [1] came to 0.14 mg/kg. Also, the Ki was 3.88 nM in test [2], 91.6 nM in [3] and 693 nM in test [4].

For the compound `COc1ccc2c(c1O)[C@]13CCN(C)[C@H](C2)[C@]1(OC)CCC(=O)C3`, the ED50 in test [1] came to 0.29 mg/kg. Moreover, the Ki in [2] worked out at 4.65 nM; in test [3] it was 180 nM; in [4] it was 592 nM.

For the compound `COc1ccc2c(c1O)[C@@]13C=C(C#N)CC[C@@]1(O)[C@@H](C2)N(C)CC3`, the 50% effective dose (ED50) in test [1] was 0.5 mg/kg; in [5] it was 1.88 mg/kg; in test [6], 0.18 mg/kg. Also, the inhibition constant Ki amounted to 498 nM in test [3] and 1650 nM in test [4].

`COc1ccc2c(c1O)[C@@]13C=C(C#N)CC[C@@]1(OC)[C@@H](C2)N(C)CC3`: the 50% effective dose (ED50) in test [1] was determined as 0.25 mg/kg; in [5] it was 0.21 mg/kg; in test [6] it was 0.11 mg/kg. Also, the Ki came to 5.38 nM in test [2], 197 nM in test [3] and 378 nM in test [4].

Consider `COc1ccc2c(c1OC)[C@@]13C=C(C#N)CC[C@@]1(O)[C@@H](C2)N(C)CC3`, for which the ED50 in test [1] amounted to 0.15 mg/kg; in test [5], 0.018 mg/kg; in test [6] it was 0.026 mg/kg. For the same compound, the Ki amounted to 2.44 nM in test [2], 107 nM in [3] and 364 nM in [4].

For `COc1ccc2c3c1O[C@H]1C(=O)CC[C@@]4(O)[C@@H](C2)N(C)CC[C@]314` [OXYCODONE], the ED50 in test [7] came to 0.38 mg/kg; in [8], 0.94 mg/kg; in [9] it was 1.37 mg/kg.
